According to ChEMBL document CHEMBL4513216, “Probing the Open Global Health Chemical Diversity Library for Multistage-Active Starting Points for Next-Generation Antimalarials” (ACS Infect Dis, 2020):

experiment: Toxicity liver stage against HepG2, at 10uM; format: cell-based; parameters: test concentration 10 uM, cell line HepG2-A16-CD81EGFP; conditions: human, HepG2-A16-CD81EGFP cells; read-out: INHIBITION
Summary of the method: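 Uninfected HepG2-A16-CD81EGFP cells, 3 × 10^3 per well, 1536-well, plated on prespotted compound at 10 μM final, parasite-free screening media added to match infected plates; puromycin 10 μM positive, DMSO 0.5% negative; run in parallel with 48 h PbLuc assay at 37 °C, 5% CO2; viability by CellTiter-Glo luminescence, normalized to controls.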

**Q.** With `Cc1sc(-n2cnnn2)c(C(=O)NC(C)C)c1C` as the compound, how does the cytotoxicity at 10 µM read?
**A.** 2.83%

**Q.** Which cytotoxicity at 10 µM does the source give for `COc1ccc(CC(=O)Nc2ccc3ncn(C(C)C)c(=O)c3c2)cc1` here?
**A.** 3.97%

**Q.** For `O=S(=O)(NC1=NCN(CCc2cccs2)CN1)c1ccccc1`, which cytotoxicity at 10 µM is on record?
**A.** -3.32%

**Q.** Which cytotoxicity at 10 µM does the source give for `Cc1cnc(CC2COCCN(C(=O)c3cncs3)C2)cn1` (configuration not stated) here?
**A.** 3.65%

**Q.** For `c1ccc(-c2nc(CCNCc3ccncc3)co2)cc1`, which cytotoxicity at 10 µM is on record?
**A.** 6.07%

**Q.** With `Cc1noc(CCNC(=O)c2ccc(N(C)C)c(F)c2)n1` as the compound, how does the cytotoxicity at 10 µM read?
**A.** 6.05%

**Q.** With `CCc1ccc(NC(=O)C(C)Nc2cccc3c2OCCO3)cc1` (configuration not stated) as the compound, how does the cytotoxicity at 10 µM read?
**A.** 0.788%

**Q.** For `CCc1ccc(CNCC2CCN(CCO)CC2)cc1`, which cytotoxicity at 10 µM is on record?
**A.** -6.73%

**Q.** Which cytotoxicity at 10 µM does the source give for `CNc1cc(N2CCCC2CNCc2cccnc2C)ncn1` (configuration not stated) here?
**A.** 0.759%

**Q.** Which cytotoxicity at 10 µM does the source give for `CCN(C(C)c1cccc(O)c1)S(=O)(=O)c1cccnc1` (configuration not stated) here?
**A.** 10.8%

**Q.** With `CCC(=O)N(CCC(=O)O)Cc1ccc(F)c(F)c1` as the compound, how does the cytotoxicity at 10 µM read?
**A.** -1.99%

**Q.** Which cytotoxicity at 10 µM does the source give for `COCc1noc(-c2nn(-c3ccccc3F)c3c2CCC3)n1` here?
**A.** -2.68%

**Q.** Which cytotoxicity at 10 µM does the source give for `Cc1cc(F)ccc1N1CCCC(NC2CCOCC2)C1=O` (configuration not stated) here?
**A.** -11.3%

**Q.** Which cytotoxicity at 10 µM does the source give for `Cc1nn(C)c(C)c1Cc1nc(N(C)C)no1` here?
**A.** 7.06%

**Q.** With `COc1c(C)cnc(CN2CCCC2c2noc(C3CC3)n2)c1C` (configuration not stated) as the compound, how does the cytotoxicity at 10 µM read?
**A.** -0.0422%

**Q.** Which cytotoxicity at 10 µM does the source give for `Cc1nnc(CN2CCCC2c2ccc(Cl)c(Cl)c2)o1` (configuration not stated) here?
**A.** -1.7%

**Q.** With `CN(CC1CN(CCn2cc(C#N)cn2)CCO1)c1cccnn1` (configuration not stated) as the compound, how does the cytotoxicity at 10 µM read?
**A.** 1.85%

**Q.** Which cytotoxicity at 10 µM does the source give for `Cc1noc(C)c1CN1CCCC(CN(C(=O)OC(C)(C)C)C(C)C)C1` (configuration not stated) here?
**A.** 2.42%

**Q.** Which cytotoxicity at 10 µM does the source give for `COCc1cccc(NC(C)C(=O)N(C)Cc2cccc(F)c2)c1` (configuration not stated) here?
**A.** 12.2%

**Q.** With `COCC(=O)N1CCN(C(=O)c2scnc2C)CC1` as the compound, how does the cytotoxicity at 10 µM read?
**A.** -9.75%

**Q.** For `Cc1cc(C)n(C2CCN(c3ncnc4sc5c(c34)CCNC5)C2)n1` (configuration not stated), which cytotoxicity at 10 µM is on record?
**A.** 17.3%

**Q.** With `COc1cc(OC)nc(N2CCCC(c3nccn3CCN(C)C)C2)n1` (configuration not stated) as the compound, how does the cytotoxicity at 10 µM read?
**A.** 5.12%

**Q.** Which cytotoxicity at 10 µM does the source give for `CC(C)=CCCC1(C)CCC(=O)N(CCc2nc(N)cc(O)n2)C1` (configuration not stated) here?
**A.** 0.361%

**Q.** Which cytotoxicity at 10 µM does the source give for `O=C1NC[C@@]2(C(=O)O)CN(Cc3ccc(Oc4ccccc4)cc3)C[C@@H]12` here?
**A.** -8.39%

**Q.** For `CC(C)c1noc(CN(C)C(=O)c2ccccc2-c2nc[nH]n2)n1`, which cytotoxicity at 10 µM is on record?
**A.** 10.4%

**Q.** For `c1ccc(CCc2n[nH]c(C3CCOC3)n2)cc1` (configuration not stated), which cytotoxicity at 10 µM is on record?
**A.** 2.78%

**Q.** With `CC(O)CN1CCC(CN(C)Cc2cccc(C(=O)N(C)C)c2)CC1` (configuration not stated) as the compound, how does the cytotoxicity at 10 µM read?
**A.** -5.74%

**Q.** Which cytotoxicity at 10 µM does the source give for `COc1ccc(C2CCCN2C(=O)NCCn2ccnc2)cc1` (configuration not stated) here?
**A.** -9.13%

**Q.** For `O=C(Nc1nccs1)NC1CCN(CC2CCCC2)CC1`, which cytotoxicity at 10 µM is on record?
**A.** -8.07%

**Q.** Which cytotoxicity at 10 µM does the source give for `c1coc(-c2nc(CNCCn3cccn3)cs2)c1` here?
**A.** -13.8%

**Q.** With `CCOc1ccccc1OC1CCN(C(=O)c2cnsn2)CC1` as the compound, how does the cytotoxicity at 10 µM read?
**A.** 0.32%

**Q.** Which cytotoxicity at 10 µM does the source give for `CCn1cc(NC(=O)NCC(C)N(C)C)cn1` (configuration not stated) here?
**A.** -18.8%

**Q.** Which cytotoxicity at 10 µM does the source give for `COc1ccccc1CC(=O)N1CCCC(n2nc(C)nc2C)C1` (configuration not stated) here?
**A.** -4.47%

**Q.** For `Cc1nc(C)n(CC2CCCCN2CCOc2cccc(C#N)c2)n1` (configuration not stated), which cytotoxicity at 10 µM is on record?
**A.** -10%

**Q.** With `Cc1ccc(C(=O)N(C)Cc2cc(C)on2)cn1` as the compound, how does the cytotoxicity at 10 µM read?
**A.** -3.05%

**Q.** With `Cc1cc(NC(=O)CN(CC2CCOC2)C2CC2)no1` (configuration not stated) as the compound, how does the cytotoxicity at 10 µM read?
**A.** 1.65%

**Q.** Which cytotoxicity at 10 µM does the source give for `Cc1nc(C2CCCN(C(=O)COCc3ccccc3)C2)no1` (configuration not stated) here?
**A.** -2%

**Q.** For `Cc1ccc(NS(=O)(=O)c2cc3c(c(C(=O)O)c2)OCCO3)cc1F`, which cytotoxicity at 10 µM is on record?
**A.** -5.77%

**Q.** Which cytotoxicity at 10 µM does the source give for `CCc1cccc(N2CCC(NC(=O)C3CCOCC3)CC2)c1` here?
**A.** -8.93%

**Q.** With `O=C(CCc1ccc(F)c(F)c1)N1CCCCC1Cn1cccn1` (configuration not stated) as the compound, how does the cytotoxicity at 10 µM read?
**A.** -8.01%

**Q.** For `CCn1cnnc1CNC(=O)N1CCN(C(C)C)CC1`, which cytotoxicity at 10 µM is on record?
**A.** -18.1%

**Q.** For `CC(C)c1nnc2n1CCN(C(=O)c1ccc(S(C)(=O)=O)cc1)C2`, which cytotoxicity at 10 µM is on record?
**A.** -0.252%

**Q.** Which cytotoxicity at 10 µM does the source give for `CO[C@H]1CN(CC2CCOCC2)[C@@H]2CCCO[C@H]12` here?
**A.** -100%

**Q.** For `COCC(=O)N1CCN(CCn2cccn2)c2nc(C)ccc2C1`, which cytotoxicity at 10 µM is on record?
**A.** 10.5%

**Q.** Which cytotoxicity at 10 µM does the source give for `COc1cccc(CN2CCC3(CCN(C(=O)C4CC=CC4)CC3)C2)c1` here?
**A.** -0.602%

**Q.** With `N#Cc1cccc(N2CC3(CCN(C(=O)c4ccncc4)C3)CC2=O)c1` (configuration not stated) as the compound, how does the cytotoxicity at 10 µM read?
**A.** -1.75%

**Q.** For `CCn1cc(CN2C[C@@H]3CC[C@H]2CN(C(=O)c2cnccn2)C3)cn1`, which cytotoxicity at 10 µM is on record?
**A.** -8.39%
